Calls of active or inactive are those of the source. No cut-off for these calls is given here.
Columns and labels:
Cytochrome P450 2D6 = Cytochrome P450 2D6 (Homo sapiens, UniProt P10635); experiment: Inhibition of CYP2D6 (unknown origin) at 10 uM; assay type: ADME
Mus musculus [1] = experiment: Reduction in plasma triglyceride level in C57BL/6J mouse at 0.1 mg/kg, po treated 30 mins prior to olive oil administration measured 3 hrs post olive oil administration relative to vehicle-treated control; assay type: functional; design: scale not given: the % may be the effect or the level left
In short: (§1)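 Animals received vehicle or compound by oral gavage, then olive oil (5 mL/kg) by oral gavage 30 min later. Plasma triglycerides were measured before dosing and 3 h after the oil. The read-out was the change in TG from pre-dose, compared with vehicle-treated animals.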

[2] = Half life in CD1 mouse at 0.5 mg/kg, iv; assay type: ADME, organism-based; design: dose 0.5 mg/kg, route intravenous; details: in vivo
Cytochrome P450 2C9 = Cytochrome P450 2C9 (Homo sapiens, UniProt P11712); experiment: Inhibition of CYP2C9 (unknown origin) at 10 uM; assay type: ADME
Cynomolgus monkey [3] = experiment: Toxicity in cynomolgus monkey assessed as elevation of prolongation of QTc interval at 10 to 30 mg/kg/day, po qd by 21-day multiple-dose toxicity study relative to control; assay type: organism-based, Macaca fascicularis; design: route oral; details: in vivo
In short: (§2)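 Cynomolgus monkeys were dosed po once daily at 10 and 30 mg/kg for 21 days. ALT and AST levels, QTc intervals, and clinical and histopathological findings were assessed, and plasma AUC was recorded for each dose.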

[4] = Clearance in CD1 mouse at 0.5 mg/kg, iv; assay type: ADME, organism-based; design: dose 0.5 mg/kg, route intravenous; details: in vivo
[5] = AUC in C57BL/6J mouse at 0.3 mg/kg, po; assay type: ADME, organism-based; design: dose 0.3 mg/kg, route oral; details: plasma
Cytochrome P450 3A4 = Cytochrome P450 3A4 (Homo sapiens, UniProt P08684); experiment: Inhibition of CYP3A4 (unknown origin) at 10 uM; assay type: ADME
[6] = AUC in cynomolgus monkey at 10 mg/kg/day, po qd; assay type: ADME, organism-based, Macaca fascicularis; design: route oral; details: plasma
In short: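 Cynomolgus monkeys dosed orally once daily at 10 or 30 mg/kg for 21 days in a multiple-dose toxicity study. Plasma AUC was reported, with ALT/AST levels, QTc intervals and clinical and histopathological findings monitored.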

[7] = AUC in beagle dog at 2 mg/kg, po; assay type: ADME, organism-based, Canis lupus familiaris; design: dose 2 mg/kg, route oral; details: plasma
[8] = Volume of distribution at steady state in Sprague-Dawley rat at 0.7 mg/kg, iv; assay type: ADME, organism-based; design: dose 0.7 mg/kg, route intravenous; details: in vivo, read-out: Vdss
[9] = target: T1, Voltage-gated inwardly rectifying potassium channel KCNH2 (Homo sapiens, UniProt Q12809); experiment: Inhibition of human ERG up to 5 uM by patch clamp assay
Mus musculus [10] = experiment: Reduction in plasma triglyceride level in po dosed C57BL/6J mouse compound treated 30 mins prior to olive oil administration measured 3 hrs post olive oil administration relative to vehicle-treated control; assay type: functional, organism-based; in short: as §1
[11] = Oral bioavailability in beagle dog at 2 mg/kg; assay type: ADME, organism-based, Canis lupus familiaris; details: in vivo
[12] = Half life in cynomolgus monkey at 0.5 mg/kg, iv; assay type: ADME, organism-based, Macaca fascicularis; design: dose 0.5 mg/kg, route intravenous; details: in vivo
[13] = AUC in cynomolgus monkey at 5 mg/kg, po; assay type: ADME, organism-based, Macaca fascicularis; design: dose 5 mg/kg, route oral; details: plasma
Cytochrome P450 1A2 = target: T2, Cytochrome P450 1A2 (Homo sapiens, UniProt P05177); experiment: Inhibition of CYP1A2 (unknown origin) at 10 uM; assay type: ADME
T2 sequence (P05177 whole entry): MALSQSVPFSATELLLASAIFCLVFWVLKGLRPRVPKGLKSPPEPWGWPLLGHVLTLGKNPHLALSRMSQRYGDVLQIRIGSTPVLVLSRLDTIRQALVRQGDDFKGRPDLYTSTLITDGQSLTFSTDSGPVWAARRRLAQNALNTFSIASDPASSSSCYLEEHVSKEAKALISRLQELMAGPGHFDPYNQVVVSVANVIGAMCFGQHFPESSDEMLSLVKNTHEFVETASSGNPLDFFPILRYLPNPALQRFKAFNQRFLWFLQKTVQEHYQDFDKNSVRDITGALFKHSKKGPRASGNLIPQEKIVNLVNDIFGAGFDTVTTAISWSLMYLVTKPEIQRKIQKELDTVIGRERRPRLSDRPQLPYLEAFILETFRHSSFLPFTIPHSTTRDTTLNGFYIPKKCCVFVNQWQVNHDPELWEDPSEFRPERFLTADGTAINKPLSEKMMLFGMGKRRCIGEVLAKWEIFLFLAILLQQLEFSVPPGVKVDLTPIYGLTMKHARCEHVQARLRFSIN

Rattus norvegicus [14] = experiment: Toxicity in Sprague-Dawley rat assessed as change in clinical parameters at 10 mg/kg, po qd by 14-day multiple-dose toxicity study; assay type: organism-based; design: dose 10 mg/kg, route oral; details: in vivo
In short: (§3)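 Sprague−Dawley rats were dosed po once daily for 14 days. Clinical and histopathological findings were assessed, and plasma AUC was recorded for each dose.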

Cynomolgus monkey [15] = experiment: Toxicity in cynomolgus monkey assessed as elevation of ALT level at 10 to 30 mg/kg/day, po qd by 21-day multiple-dose toxicity study relative to control; assay type: organism-based, Macaca fascicularis; design: route oral; details: in vivo; in short: as §2
[16] = Volume of distribution at steady state in CD1 mouse at 0.5 mg/kg, iv; assay type: ADME, organism-based; design: dose 0.5 mg/kg, route intravenous; details: in vivo, read-out: Vdss
[17] = Clearance in beagle dog at 0.5 mg/kg, iv; assay type: ADME, organism-based, Canis lupus familiaris; design: dose 0.5 mg/kg, route intravenous; details: in vivo
[18] = AUC in beagle dog at 5 mg/kg, po; assay type: ADME, organism-based, Canis lupus familiaris; design: dose 5 mg/kg, route oral; details: plasma
[19] = Oral Bioavailability in CD1 mouse at 2 mg/kg; assay type: ADME, organism-based; details: in vivo
Rattus norvegicus [20] = experiment: Reduction in plasma triglyceride level in Sprague-Dawley rat at 0.1 mg/kg, po treated 30 mins prior to olive oil administration measured 3 hrs post olive oil administration relative to vehicle-treated control; assay type: functional; design: scale not given: the % may be the effect or the level left; in short: as §1
Rattus norvegicus [21] = experiment: Toxicity in Sprague-Dawley rat assessed as change in clinical parameters at 30 mg/kg, po by 14-day multiple-dose toxicity study; assay type: organism-based; design: dose 30 mg/kg, route oral; details: in vivo; in short: as §3
Rattus norvegicus [22] = experiment: Reduction in plasma triglyceride level in po dosed Sprague-Dawley rat compound treated 30 mins prior to olive oil administration measured 3 hrs post olive oil administration relative to vehicle-treated control; assay type: functional, organism-based; in short: as §1
[23] = target: T3, Sterol O-acyltransferase 2 (Homo sapiens) (UniProt O75908); experiment: Inhibition of human full-length flag-tagged ACAT2 expressed in baculovirus infected insect cells using [14C]palmitoyl CoA as substrate up to 10 uM after 10 mins by scintillation counting
T3 sequence (whole entry): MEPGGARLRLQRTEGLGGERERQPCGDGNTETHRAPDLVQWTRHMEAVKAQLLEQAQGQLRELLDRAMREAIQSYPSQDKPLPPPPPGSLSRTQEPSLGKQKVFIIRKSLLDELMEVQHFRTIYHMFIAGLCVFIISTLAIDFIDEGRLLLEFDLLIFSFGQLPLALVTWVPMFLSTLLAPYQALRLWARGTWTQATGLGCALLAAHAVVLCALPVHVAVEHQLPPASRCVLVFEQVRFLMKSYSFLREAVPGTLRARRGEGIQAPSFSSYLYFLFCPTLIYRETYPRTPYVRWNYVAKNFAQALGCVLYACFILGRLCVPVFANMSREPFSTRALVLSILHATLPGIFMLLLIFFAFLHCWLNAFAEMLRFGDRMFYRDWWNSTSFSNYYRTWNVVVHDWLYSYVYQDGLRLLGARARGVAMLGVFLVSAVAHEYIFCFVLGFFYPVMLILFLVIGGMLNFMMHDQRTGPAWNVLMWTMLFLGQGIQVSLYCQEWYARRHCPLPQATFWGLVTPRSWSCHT

[24] = AUC in CD1 mouse at 2 mg/kg, po; assay type: ADME, organism-based; design: dose 2 mg/kg, route oral; details: plasma
[25] = target: T1, Voltage-gated inwardly rectifying potassium channel KCNH2; experiment: Inhibition of human ERG by patch clamp assay
[26] = AUC in Sprague-Dawley rat at 2 mg/kg, po; assay type: ADME, organism-based; design: dose 2 mg/kg, route oral; details: plasma

T1 sequence (Q12809 whole entry): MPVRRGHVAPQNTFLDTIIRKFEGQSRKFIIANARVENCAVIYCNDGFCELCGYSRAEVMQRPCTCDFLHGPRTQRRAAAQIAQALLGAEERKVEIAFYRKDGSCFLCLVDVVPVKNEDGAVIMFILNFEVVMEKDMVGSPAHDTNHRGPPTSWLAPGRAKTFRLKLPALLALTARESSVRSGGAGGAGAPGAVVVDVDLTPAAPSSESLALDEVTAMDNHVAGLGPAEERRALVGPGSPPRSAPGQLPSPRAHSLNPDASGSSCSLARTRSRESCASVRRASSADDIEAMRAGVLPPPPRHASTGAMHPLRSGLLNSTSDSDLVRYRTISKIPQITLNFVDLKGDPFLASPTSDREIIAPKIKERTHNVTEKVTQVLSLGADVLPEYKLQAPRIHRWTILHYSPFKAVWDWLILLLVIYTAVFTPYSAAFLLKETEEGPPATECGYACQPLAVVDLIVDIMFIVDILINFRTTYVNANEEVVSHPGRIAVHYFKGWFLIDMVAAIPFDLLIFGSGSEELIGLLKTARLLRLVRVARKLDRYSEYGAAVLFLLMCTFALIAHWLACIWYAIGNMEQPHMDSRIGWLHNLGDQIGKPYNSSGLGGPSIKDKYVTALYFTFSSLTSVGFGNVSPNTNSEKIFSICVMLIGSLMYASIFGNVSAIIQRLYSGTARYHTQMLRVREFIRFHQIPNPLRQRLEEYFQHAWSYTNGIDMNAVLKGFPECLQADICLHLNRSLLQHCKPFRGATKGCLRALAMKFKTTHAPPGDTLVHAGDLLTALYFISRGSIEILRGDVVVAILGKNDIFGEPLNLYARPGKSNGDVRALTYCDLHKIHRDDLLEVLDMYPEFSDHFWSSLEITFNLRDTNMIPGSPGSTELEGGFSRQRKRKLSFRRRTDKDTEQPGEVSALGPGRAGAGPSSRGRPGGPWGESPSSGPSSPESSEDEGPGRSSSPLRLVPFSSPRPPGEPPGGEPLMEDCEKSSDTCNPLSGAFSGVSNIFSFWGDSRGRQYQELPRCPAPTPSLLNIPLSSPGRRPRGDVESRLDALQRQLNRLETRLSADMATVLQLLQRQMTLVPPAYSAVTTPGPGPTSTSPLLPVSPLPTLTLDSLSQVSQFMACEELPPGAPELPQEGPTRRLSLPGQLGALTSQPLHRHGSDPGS
Cytochrome P450 2D6, sequence (P10635 whole entry): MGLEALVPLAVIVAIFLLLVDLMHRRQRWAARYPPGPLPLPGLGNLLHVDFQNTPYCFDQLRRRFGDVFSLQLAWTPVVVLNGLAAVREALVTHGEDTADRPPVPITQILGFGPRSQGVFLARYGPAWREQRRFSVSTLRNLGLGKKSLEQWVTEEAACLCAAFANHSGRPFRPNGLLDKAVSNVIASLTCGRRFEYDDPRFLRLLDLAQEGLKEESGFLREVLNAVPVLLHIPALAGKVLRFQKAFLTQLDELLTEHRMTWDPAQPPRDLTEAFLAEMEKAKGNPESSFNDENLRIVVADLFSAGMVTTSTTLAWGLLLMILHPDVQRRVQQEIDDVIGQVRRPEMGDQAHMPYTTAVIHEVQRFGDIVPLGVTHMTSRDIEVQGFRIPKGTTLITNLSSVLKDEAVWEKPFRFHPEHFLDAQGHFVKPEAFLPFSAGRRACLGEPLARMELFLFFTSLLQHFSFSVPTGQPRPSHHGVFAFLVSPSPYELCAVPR
Cytochrome P450 3A4, sequence (P08684 whole entry): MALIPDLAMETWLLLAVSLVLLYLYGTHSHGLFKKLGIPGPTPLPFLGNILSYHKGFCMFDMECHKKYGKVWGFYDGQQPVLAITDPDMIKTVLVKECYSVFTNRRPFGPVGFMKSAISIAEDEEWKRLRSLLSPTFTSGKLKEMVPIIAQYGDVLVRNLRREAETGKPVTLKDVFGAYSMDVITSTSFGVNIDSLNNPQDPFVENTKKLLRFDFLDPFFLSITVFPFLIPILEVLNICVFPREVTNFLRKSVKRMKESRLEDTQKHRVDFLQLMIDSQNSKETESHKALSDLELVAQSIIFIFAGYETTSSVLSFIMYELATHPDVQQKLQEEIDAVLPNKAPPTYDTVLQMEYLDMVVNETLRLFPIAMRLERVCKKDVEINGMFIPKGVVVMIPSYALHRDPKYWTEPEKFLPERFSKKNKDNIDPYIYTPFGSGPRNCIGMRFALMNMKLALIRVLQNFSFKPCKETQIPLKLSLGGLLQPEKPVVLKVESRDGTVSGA
Cytochrome P450 2C9, sequence (P11712 whole entry): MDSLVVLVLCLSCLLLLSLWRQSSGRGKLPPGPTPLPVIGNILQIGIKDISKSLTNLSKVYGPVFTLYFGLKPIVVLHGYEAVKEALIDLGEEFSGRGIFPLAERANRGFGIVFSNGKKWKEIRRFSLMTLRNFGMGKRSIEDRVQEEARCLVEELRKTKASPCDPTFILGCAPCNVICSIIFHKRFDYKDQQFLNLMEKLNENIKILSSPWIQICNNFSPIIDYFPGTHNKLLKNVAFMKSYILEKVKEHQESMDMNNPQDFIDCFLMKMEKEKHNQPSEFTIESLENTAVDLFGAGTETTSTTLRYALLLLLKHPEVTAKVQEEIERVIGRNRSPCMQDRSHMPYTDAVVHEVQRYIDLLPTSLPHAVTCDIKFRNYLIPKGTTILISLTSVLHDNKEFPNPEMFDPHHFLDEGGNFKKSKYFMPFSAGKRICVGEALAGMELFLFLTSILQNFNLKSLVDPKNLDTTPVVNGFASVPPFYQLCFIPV

## CC1(C)Oc2nc(C(F)(F)F)nc(N)c2N=C1c1ccc2c(c1)CC[C@]21CC[C@@H](CC(=O)O)CC1
Cytochrome P450 2D6
  inhibition (INH): Not Active
Mus musculus [1]
  Activity: 99.7%
[2]
  half-life: 4.4 h
Cytochrome P450 2C9
  inhibition (INH): Not Active
Cynomolgus monkey [3]
  Activity: Non-toxic
[4]
  clearance: 0.45 L/h/kg
[5]
  AUC: 650 nM·h
Cytochrome P450 3A4
  inhibition (INH): Not Active
[6]
  AUC: 607000 nM·h
[7]
  AUC: 3.19 µg·h/mL
[8]
  Vd: 1.1 L/kg
[9]
  inhibition (INH): Not Active
Mus musculus [10]
  Activity: Dose-dependent effect
[11]
  bioavailability: 22%
[12]
  half-life: 15.4 h
[13]
  AUC: 252 µg·h/mL
Cytochrome P450 1A2
  inhibition (INH): Not Active
Rattus norvegicus [14]
  Activity: Non-toxic
Cynomolgus monkey [15]
  Activity: Non-toxic
[16]
  Vd: 2.8 L/kg

## CC1(C)Oc2ncnc(N)c2N=C1c1ccc([C@H]2CC[C@H](CC(=O)O)CC2)cc1
Cytochrome P450 2D6
  inhibition (INH): Not Active
[17]
  clearance: 0.66 L/h/kg
[18]
  AUC: 4.72 µg·h/mL
[2]
  half-life: 4.7 h
Cytochrome P450 2C9
  inhibition (INH): Not Active
[4]
  clearance: 0.11 L/h/kg
[19]
  bioavailability: 40%
[5]
  AUC: 2600 nM·h
Rattus norvegicus [20]
  Activity: 68%
Cytochrome P450 3A4
  inhibition (INH): Not Active
Rattus norvegicus [21]
  Activity: Non-toxic
Rattus norvegicus [22]
  Activity: Dose-dependent effect
[23]
  inhibition: inactive
[24]
  AUC: 6.69 µg·h/mL
[25]
  IC50: > 10 µM
Cytochrome P450 1A2
  inhibition (INH): Not Active
[16]
  Vd: 0.79 L/kg
[26]
  AUC: 1.01 µg·h/mL
